Measured values collected from several papers.
Protocols differ between the studies behind these lines.
STK16: Serine/threonine-protein kinase 16 (STK16, Homo sapiens, UniProt O75716)
TAOK3: Serine/threonine-protein kinase TAO3 (TAOK3, Homo sapiens, UniProt Q9H2K8)
PPO3: PPO3 (Agaricus bisporus, UniProt C7FF04)

For `C[C@]1(O)CCCN(c2nc(Nc3ccc(S(=O)(=O)N[C@H]4CC[C@H](CN5CCN(c6ccc(C7CCC(=O)NC7=O)cc6F)CC5)CC4)cc3F)ncc2C(F)(F)F)C1` (stereo partly shown), the remaining binding was 81% (STK16; binding, competition with immobilised ligand; 1 µM).
For `Cc1cc(O)c(-c2ccc([C@@H](C)CN(C)C)cc2)c2c1[nH]c(=O)c1sccc12`, the inhibition was 13.1% (Interleukin-1 receptor-associated kinase-like 2 (IRAK2, Homo sapiens, UniProt O43187); cell-free assay, inhibitor; 0.1 µM, lysate).
The activity vs control of `CC(=O)ON=C1C=CC(=C(C#N)c2ccccc2)C=C1` is reported as 75% (Aurora kinase B (AURKB, Homo sapiens, UniProt Q96GD4); enzyme activity, inhibitor, ADP detection; 20 µM).
`CCN1/C(=C/C(C)=O)Sc2ccc(F)cc21` gave an inhibition of 0.75% (5-hydroxytryptamine receptor 2A (HTR2A, Homo sapiens, UniProt P28223); ligand displacement, radioligand; 10 µM).
With `COc1ccc2oc(-c3ccc4nc(N)oc4c3)c/c(=N\c3ccccc3NC(=O)CCN)c2c1` the remaining binding was 114% (Serine/threonine-protein kinase WNK1 (WNK1, Homo sapiens, UniProt Q9H4A3); binding; 1 µM).
For `C[C@]1(O)CCCN(c2nc(Nc3ccc(S(=O)(=O)N[C@H]4CC[C@H](CN5CCN(c6ccc(C7CCC(=O)NC7=O)cc6F)CC5)CC4)cc3Cl)ncc2C(F)(F)F)C1` (stereo partly shown), the remaining binding was 82% (TAOK3; binding, competition with immobilised ligand; 1 µM).
`CCCCC(=O)Nc1ccc(-c2ccc3ncn(CCC)c(=O)c3c2)cn1` has a remaining binding of 99% (STK16; binding, competition with immobilised ligand; 0.5 µM).
With `Cc1cc(S(=O)(=O)N[C@H]2CC[C@H](CN3CCN(c4ccc(C5CCC(=O)NC5=O)cc4F)CC3)CC2)ccc1Nc1ncc(C(F)(F)F)c(N2CCC[C@](C)(O)C2)n1` (stereo partly shown) the remaining binding was 54% (TAOK3; binding, competition with immobilised ligand; 1 µM).
The remaining binding of `C1=C/COCc2cc(ccc2OCCN2CCCC2)Nc2nccc(n2)-c2cccc(c2)COC/1` is reported as 95% (Cytoplasmic tyrosine-protein kinase BMX (BMX, Homo sapiens, UniProt P51813); binding; 0.1 µM).
For `O=C(CCc1cccc(O)c1)N1CCN(Cc2ccc(F)cc2)CC1`, the kon was 153 M⁻¹ s⁻¹ (PPO3; binding, SPR).
`NC/C(=C\F)COc1cccc(Cn2c(=S)[nH]c(=O)c3[nH]cnc32)c1` gave an inhibition of under 50% (Sigma non-opioid intracellular receptor 1 (SIGMAR1, Homo sapiens, UniProt Q99720); ligand displacement, radioligand; 10 µM).
`Cc1ccc(CN2CCN(C(=O)/C=C/c3ccc(O)cc3O)CC2)cc1` gave a kon of 298 M⁻¹ s⁻¹ (PPO3; binding, SPR).
The inhibition of `Cc1cc(F)cc2c(CCC(=O)N[C@@H]3C(=O)NC[C@H]3O)c(-c3ccc(F)cc3)[nH]c12` is reported as 15% (Adenosine receptor A2a (ADORA2A, Homo sapiens, UniProt P29274); cell-free assay; 10 µM).
